ChEMBL document CHEMBL4265907, “Design, synthesis and pharmacological evaluation of N4,N6-disubstituted pyrimidine-4,6-diamine derivatives as potent EGFR inhibitors in non-small cell lung cancer” (Eur J Med Chem, 2018)
The source made the active and inactive calls. The rule behind the calls is not given here.

Experiments:
[1] = system: HCC827; test: Induction of apoptosis in human HCC827 cells assessed as necrotic cells at 500 nM after 48 hrs by Annexin V-FITC/PI staining based flow cytometry (reference value: 1.41%); type: functional
[2] = system: A-431; test: Induction of apoptosis in human A431 cells assessed as early apoptotic cells at 500 nM after 48 hrs by Annexin V-FITC/PI staining based flow cytometry (reference value: 3.40%); type: functional
[3] = system: A-431; test: Induction of apoptosis in human A431 cells assessed as viable cells at 500 nM after 48 hrs by Annexin V-FITC/PI staining based flow cytometry (reference value: 90.3%); type: functional; conditions: A-431, 48 h, read-out: Activity
[4] = system: NCI-H1975; test: Induction of apoptosis in human NCI-H1975 cells assessed as late apoptotic cells after 48 hrs by Annexin V-FITC/PI staining based flow cytometry; type: functional, cell-based
[5] = system: NCI-H3255; test: Induction of apoptosis in human H3255 cells assessed as late apoptotic cells at 250 nM after 48 hrs by Annexin V-FITC/PI staining based flow cytometry (reference value: 1.77%); type: functional
[6] = system: HCC827; test: Induction of apoptosis in human HCC827 cells assessed as early apoptotic cells at 500 nM after 48 hrs by Annexin V-FITC/PI staining based flow cytometry (reference value: 2.83%); type: functional
[7] = system: HCC827; test: Induction of apoptosis in human HCC827 cells assessed as early apoptotic cells at 250 nM after 48 hrs by Annexin V-FITC/PI staining based flow cytometry (reference value: 2.83%); type: functional
[8] = target: T1, Epidermal growth factor receptor (Homo sapiens, UniProt P00533); test: Inhibition of EGFR in human H1975 cells assessed as decrease in EGF-induced ERK1/2 phosphorylation by Western blot method; type: cell-based
T1 sequence (P00533 whole entry): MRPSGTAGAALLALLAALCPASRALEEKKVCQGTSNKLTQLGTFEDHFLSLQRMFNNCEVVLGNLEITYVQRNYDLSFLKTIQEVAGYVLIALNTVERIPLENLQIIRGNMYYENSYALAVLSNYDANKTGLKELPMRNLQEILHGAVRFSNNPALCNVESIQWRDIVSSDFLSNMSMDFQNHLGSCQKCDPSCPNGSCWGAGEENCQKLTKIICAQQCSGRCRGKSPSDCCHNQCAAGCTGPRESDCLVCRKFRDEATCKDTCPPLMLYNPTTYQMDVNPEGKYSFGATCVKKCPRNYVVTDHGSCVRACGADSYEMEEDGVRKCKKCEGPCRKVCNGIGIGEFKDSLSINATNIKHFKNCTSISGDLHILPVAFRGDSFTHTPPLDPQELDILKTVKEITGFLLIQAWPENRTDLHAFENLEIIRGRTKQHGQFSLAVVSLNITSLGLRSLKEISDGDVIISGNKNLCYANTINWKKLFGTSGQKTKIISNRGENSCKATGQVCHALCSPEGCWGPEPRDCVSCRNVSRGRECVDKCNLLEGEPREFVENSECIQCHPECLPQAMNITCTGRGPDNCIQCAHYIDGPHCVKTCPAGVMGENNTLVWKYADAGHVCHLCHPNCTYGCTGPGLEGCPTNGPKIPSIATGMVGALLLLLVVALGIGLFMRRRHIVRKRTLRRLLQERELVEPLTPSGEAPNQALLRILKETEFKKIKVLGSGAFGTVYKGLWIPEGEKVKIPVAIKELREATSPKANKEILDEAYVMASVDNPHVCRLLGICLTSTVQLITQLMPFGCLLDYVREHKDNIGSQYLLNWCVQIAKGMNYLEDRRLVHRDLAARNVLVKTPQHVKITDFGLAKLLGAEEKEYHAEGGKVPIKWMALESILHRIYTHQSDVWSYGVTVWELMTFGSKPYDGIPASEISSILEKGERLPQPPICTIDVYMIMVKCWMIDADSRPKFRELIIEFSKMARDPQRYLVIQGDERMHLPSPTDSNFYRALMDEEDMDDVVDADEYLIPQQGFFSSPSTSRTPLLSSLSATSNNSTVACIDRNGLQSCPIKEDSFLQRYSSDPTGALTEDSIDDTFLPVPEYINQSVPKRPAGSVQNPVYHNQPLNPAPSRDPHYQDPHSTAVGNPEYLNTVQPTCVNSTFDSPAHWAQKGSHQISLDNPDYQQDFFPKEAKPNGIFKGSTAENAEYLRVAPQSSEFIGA
Outline: (§1)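 Cell lysates prepared in protein lysis buffer and cleared at 12,000 g for 10 min at 4 °C. 50 μg protein per lane was run on a gel, transferred to PVDF and immunoblotted, with GAPDH as the loading control.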

[9] = system: Mus musculus; test: In vivo inhibition of EGFR phosphorylation in tumor of BALB/C nude mouse xenografted with human PC9 cells at 15 to 30 mg/kg, ip qd administered for 19 days by immunohistochemical analysis; type: functional, organism-based
[10] = system: NCI-H3255; test: Induction of apoptosis in human H3255 cells assessed as viable cells at 1000 nM after 48 hrs by Annexin V-FITC/PI staining based flow cytometry (reference value: 87.9%); type: functional; conditions: NCI-H3255, 48 h, read-out: Activity
[11] = system: A-431; test: Induction of apoptosis in human A431 cells assessed as early apoptotic cells after 48 hrs by Annexin V-FITC/PI staining based flow cytometry; type: functional, cell-based
[12] = system: NCI-H3255; test: Induction of apoptosis in human H3255 cells assessed as viable cells after 48 hrs by Annexin V-FITC/PI staining based flow cytometry; type: functional, cell-based
[13] = system: NCI-H1975; test: Induction of apoptosis in human NCI-H1975 cells assessed as necrotic cells at 250 nM after 48 hrs by Annexin V-FITC/PI staining based flow cytometry (reference value: 2.31%); type: functional
[14] = MRT (0 to t) in Sprague-Dawley rat at 30 mg/kg, po by UPLC-MS/MS analysis; type: ADME, organism-based; conditions: in vivo
Outline: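 Male and female Sprague-Dawley rats (200–220 g) were fasted 12 h and given a single oral dose of 30 mg/kg as a 0.5% CMC-Na suspension. Blood was sampled at 0.083, 0.25, 0.5, 1, 2, 4, 8 and 24 h and centrifuged at 4000 r/min for 10 min. Plasma was quantified by UPLC–MS/MS.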

[15] = system: HCC827; test: Induction of apoptosis in human HCC827 cells assessed as viable cells after 48 hrs by Annexin V-FITC/PI staining based flow cytometry; type: functional, cell-based
[16] = target: T1, Epidermal growth factor receptor; test: Inhibition of EGFR in human H3255 cells assessed as decrease in EGF-induced ERK1/2 phosphorylation by Western blot method; type: cell-based; outline: as §1
[17] = AUC (0 to infinity) in Sprague-Dawley rat at 30 mg/kg, po by UPLC-MS/MS analysis; type: ADME, organism-based; parameters: dose 30 mg/kg, route oral, time infinity; conditions: in vivo
Outline: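 Four female and four male Sprague-Dawley rats, 200-220 g, fasted 12 h, then given a single oral dose of 30 mg/kg as a 0.5% CMC-Na suspension. Blood sampled at 0.083, 0.25, 0.5, 1, 2, 4, 8 and 24 h, plasma separated by centrifugation at 4000 r/min for 10 min, and analysed by UPLC–MS/MS. Parameters reported as mean ± SD, n=6.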

[18] = system: NCI-H1975; test: Induction of apoptosis in human NCI-H1975 cells assessed as necrotic cells at 1000 nM after 48 hrs by Annexin V-FITC/PI staining based flow cytometry (reference value: 2.31%); type: functional
[19] = system: NCI-H1975; test: Induction of apoptosis in human NCI-H1975 cells assessed as early apoptotic cells at 500 nM after 48 hrs by Annexin V-FITC/PI staining based flow cytometry (reference value: 2.07%); type: functional
[20] = system: NCI-H1975; test: Induction of apoptosis in human NCI-H1975 cells assessed as early apoptotic cells at 250 nM after 48 hrs by Annexin V-FITC/PI staining based flow cytometry (reference value: 2.07%); type: functional
[21] = system: Mus musculus; test: In vivo inhibition of EGFR phosphorylation in tumor of BALB/C nude mouse xenografted with human PC9 cells at 15 to 30 mg/kg, ip qd administered for 19 days by immunoblot method; type: functional, organism-based
[22] = system: Mus musculus; test: Toxicity in BALB/C nude mouse xenografted with human PC9 cells at 15 to 30 mg/kg, ip qd administered for 19 days measured for 23 days; type: organism-based; conditions: in vivo, 552 h
Outline: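 Six-week-old BALB/C-nu mice were injected subcutaneously in the right flank with about 2×10^6 PC-9 cells. At a tumour size of ~0.2-0.4 cm³ they were randomised, 5 mice/group. Drug was given in DMSO:Span-80:ddH₂O 2:1:50, ip, daily at 15 or 30 mg/kg for 19 days; vehicle group included. Tumour volume = (W²×L)/2.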

[23] = system: A-431; test: Induction of apoptosis in human A431 cells assessed as viable cells at 1000 nM after 48 hrs by Annexin V-FITC/PI staining based flow cytometry (reference value: 90.3%); type: functional; conditions: A-431, 48 h, read-out: Activity
[24] = target: T1, Epidermal growth factor receptor; test: Inhibition of EGFR in human A431 cells assessed as decrease in EGF-induced AKT phosphorylation by Western blot method; type: cell-based; outline: as §1
[25] = target: T1, Epidermal growth factor receptor; test: Inhibition of EGF-induced EGFR autophosphorylation at Y1068 residues in human A431 cells by Western blot method; type: cell-based; outline: as §1
[26] = system: NCI-H1975; test: Induction of apoptosis in human NCI-H1975 cells assessed as viable cells at 1000 nM after 48 hrs by Annexin V-FITC/PI staining based flow cytometry (reference value: 93.7%); type: functional; conditions: NCI-H1975, 48 h, read-out: Activity
[27] = system: A-431; test: Induction of apoptosis in human A431 cells assessed as viable cells at 250 nM after 48 hrs by Annexin V-FITC/PI staining based flow cytometry (reference value: 90.3%); type: functional; conditions: A-431, 48 h, read-out: Activity
[28] = system: NCI-H1975; test: Induction of apoptosis in human NCI-H1975 cells assessed as necrotic cells at 500 nM after 48 hrs by Annexin V-FITC/PI staining based flow cytometry (reference value: 2.31%); type: functional

## COc1cccc(Nc2cc(Nc3cc(OC)ccc3OC)ncn2)c1
[1]
  Activity: 9.2%
[2]
  Activity: 15.1%
[3]
  viability at 0.5 µM: 70.7%
[4]
  Activity: Dose-dependent effect
[5]
  Activity: 3.24%
[6]
  Activity: 21.3%
[7]
  Activity: 15.5%
[8]
  inhibition: Dose-dependent effect
[9]
  inhibition: Active
[10]
  viability at 1 µM: 65.4%
[11]
  Activity: Dose-dependent effect
[12]
  Activity: Dose-dependent effect
[13]
  Activity: 7.95%
[14]
  MRT last: 6.66 h
[15]
  Activity: Dose-dependent effect
[16]
  inhibition: Dose-dependent effect
[17]
  AUC(0-inf): 5820 ng·h/mL
[18]
  Activity: 7.56%
[19]
  Activity: 25%
[20]
  Activity: 22.6%
[21]
  inhibition: Active
[22]
  Activity: Non-Toxic
[23]
  viability at 1 µM: 65.3%
[24]
  inhibition: Dose-dependent effect
[25]
  inhibition: Dose-dependent effect
[26]
  viability at 1 µM: 46.4%
[27]
  viability at 0.25 µM: 79.3%
[28]
  Activity: 6.93%
